Data reported in ChEMBL document CHEMBL3244340, “Antineoplastic agents. 1. Synthesis and antineoplastic activities of chloroethyl- and methylnitrosourea analogues of thymidine” (J Med Chem, 1978).

Legend:
L1210 = assay: Cytotoxicity against mouse L1210 cells after 72 hrs by coulter counter analysis; format: functional; conditions: L1210, 72 h, read-out: ED50 (the source's name)
In short: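 Murine L1210 leukemia cells grown in suspension in Fischer's medium with 10% horse serum, 37 °C. Cells exposed to nitrosoureas for 72 h, then counted by Coulter counter, two independent samples in duplicate per concentration. ED50 (concentration inhibiting growth by 50%) estimated from dose-response curves pooled from at least three separate experiments.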

[1] = Alkylating activity of the compound relative to 1,3-bis-(2-chloroethyl)-1-nitrosourea; format: physicochemical
[2] = Carbamoylating activity of the compound at 5 umol by liquid scintillation spectrometry in presence of [14C]-lysine relative to 1,3-bis-(2-chloroethyl)-1-nitrosourea; format: physicochemical

| SMILES | EC50 (L1210) | fold change (FC) [1] | fold change (FC) [2] |
| --- | --- | --- | --- |
| Cc1cn([C@H]2C[C@H](O)[C@@H](CNC(=O)N(CCCl)N=O)O2)c(=O)[nH]c1=O | 6.6 µM | 0.47 | 1.6 |
| Cc1cn([C@H]2C[C@H](O)[C@@H](CN(N=O)C(=O)NCCCl)O2)c(=O)[nH]c1=O | 4.2 µM | 0.06 | 1.6 |
| Cc1cn([C@H]2C[C@H](O)[C@@H](CNC(=O)N(C)N=O)O2)c(=O)[nH]c1=O | 95 µM | 0.05 | 1 |
| Cc1cn([C@H]2C[C@H](NC(=O)N(CCCl)N=O)[C@@H](CO)O2)c(=O)[nH]c1=O | 1.5 µM | 2.1 | 0.9 |
| Cc1cn([C@H]2C[C@H](NC(=O)N(C)N=O)[C@@H](CO)O2)c(=O)[nH]c1=O | 1 µM | 0.05 | 0.9 |
| O=NN(CCCl)C(=O)NCCCl [CARMUSTINE] | 4 µM | – | – |
